Measurements reported in ChEMBL document CHEMBL1137077, “Design, synthesis, anti-HIV activities, and metabolic stabilities of alkenyldiarylmethane (ADAM) non-nucleoside reverse transcriptase inhibitors” (J Med Chem, 2004).
pEC50: −log10 of the molar value.

Legend:
[1] = Half-life in rat plasma; format: ADME
[2] = tested on: Human immunodeficiency virus 2; assay: Effective concentration required to inhibit cytopathicity of HIV-2(ROD) in MT-4 cells.; format: functional, organism-based; conditions: mt4
Method in brief: (§1)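 MT-4 cells resuspended at 6 × 10⁵ cells/mL and infected with HIV-1 IIIB or HIV-2 ROD at 100–300 CCID₅₀, with compound added at infection. Serial 5-fold dilutions were run in triplicate. After 5 days, viability was read by MTT reduction at 540 and 690 nm using the median OD of three wells. EC₅₀ is the concentration giving 50% protection from viral cytopathic effect.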

[3] = tested on: Human immunodeficiency virus 1; assay: Effective concentration required to inhibit cytopathicity of HIV-1(IIIB) in MT-4 cells; format: functional, organism-based; conditions: Human immunodeficiency virus 1, MT4; method in brief: as §1
MT4 [4] = assay: Evaluated for cytotoxicity in mock-infected MT-4 cells; format: functional; conditions: Homo sapiens
Method in brief: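 Exponentially growing MT-4 cells were resuspended at 6 × 10⁵ cells/mL in mock-infected wells alongside infected wells, with serial 5-fold compound dilutions run in triplicate. MTT viability was read after 5 days at 540 and 690 nm using the median OD of three wells. CC₅₀ is the concentration reducing OD₅₄₀ of mock-infected controls by 50%.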

MT4 [5] = assay: Evaluated for the ability to inhibit cytopathicity of HIV-1(IIIB) in MT-4 cells; format: functional, cell-based; conditions: Homo sapiens; method in brief: as §1
MT4 [6] = assay: Effective concentration required to inhibit cytopathicity of HIV-1(IIIB) in MT-4 cells; Not active; format: functional, cell-based, Homo sapiens; method in brief: as §1
MT4 [7] = assay: Effective concentration required to inhibit cytopathicity of HIV-2(ROD) in MT-4 cells; format: functional, cell-based; conditions: Homo sapiens; method in brief: as §1

| half-life [1] [min] | EC50 [2] | pEC50 [3] | SMILES | CC50 (MT4 [4]) [µM] | pEC50 (MT4 [5]) | EC50 (MT4 [6]) | pEC50 (MT4 [7]) |
| --- | --- | --- | --- | --- | --- | --- | --- |
| 12.4 | Not Active | 6.10 | COC(=O)CCCC=C(c1cc(C#N)c(OC)c(C(=O)OC)c1)c1cc(C#N)c(OC)c(C(=O)OC)c1 | > 247 | – | – | – |
| 2.6 | Not Active | – | COC(=O)CCCC=C(c1ccc(OC)cc1OC)c1ccc(OC)cc1OC | 5.9 | – | Not Active | – |
| 1.7 | Not Active | 5.46 | COC(=O)c1cc(C(=CCCCC(=O)OC(C)C)c2cc(C)c(OC)c(C(=O)OC)c2)cc(C)c1OC | 59.5 | – | – | – |
| 3.4 | Not Active | 5.66 | CCCOC(=O)CCCC=C(c1cc(Br)c(OC)c(C(=O)OC)c1)c1cc(Br)c(OC)c(C(=O)OC)c1 | 114 | – | – | – |
| 9 | Not Active | 6.10 | COC(=O)CCC/C=C(\c1cc(C)c(OC)c(C(=O)OC)c1)c1cc(Cl)c(OC)c(C(=O)OC)c1 | 19.1 | – | – | – |
| 7.4 | Not Active | 5.51 | CCCOC(=O)CCCC=C(c1cc(Cl)c(OC)c(C(=O)OC)c1)c1cc(Cl)c(OC)c(C(=O)OC)c1 | 159 | – | – | – |
| 9 | Not Active | 5.43 | CCOc1c(C)cc(C(=CCCCC(=O)OC)c2cc(C)c(OCC)c(C(=O)OC)c2)cc1C(=O)OC | 73 | – | – | – |
| 19.2 | Not Active | – | COC(=O)CCC/C=C(/c1ccc(OC)c(OC)c1)c1cc(C)c(OC)c(C(=O)OC)c1 | 0.25 | – | Not Active | – |
| 0.9 | Not Active | – | COC(=O)CCCC=C(c1ccc(OC)c(OC)c1)c1ccc(OC)c(OC)c1 | 7.4 | – | Not Active | – |
| 5.7 | Not Active | 5.57 | COC(=O)c1cc(C(=CCCCC(=O)OC(C)C)c2cc(Br)c(OC)c(C(=O)OC)c2)cc(Br)c1OC | 35.3 | – | – | – |
| 42.9 | Not Active | 6.00 | COC(=O)CCCC=C(c1cc(C)c(OC)c(C(=O)OC)c1)c1cc(C)c(OC)c(C(=O)OC)c1 | 6.1 | – | – | – |
| – | Not Active | – | CCCOc1c(C)cc(C(=CCCCC(=O)OC)c2cc(C)c(OCCC)c(C(=O)OC)c2)cc1C(=O)OC | > 231 | – | Not Active | – |
| 6.2 | Not Active | 6.52 | COC(=O)CCCC=C(c1cc(Br)c(OC)c(C(=O)OC)c1)c1cc(Br)c(OC)c(C(=O)OC)c1 | 91 | – | – | – |
| 5.2 | Not Active | 5.46 | CCCOC(=O)CCCC=C(c1cc(C)c(OC)c(C(=O)OC)c1)c1cc(C)c(OC)c(C(=O)OC)c1 | 93.4 | – | – | – |
| 5.8 | – | 6.22 | COC(=O)CCCC=C(c1cc(Cl)c(OC)c(C(=O)OC)c1)c1cc(Cl)c(OC)c(C(=O)OC)c1 | 160 | – | – | 4.60 |
| – | Not Active | – | COC(=O)CCC/C=C(\c1ccc(OC)c(OC)c1)c1cc(Cl)c(OC)c(C(=O)OC)c1 | 8.7 | – | Not Active | – |

More lines, now with the values behind:

| SMILES | half-life [1] [min] | EC50 [2] | pEC50 [3] | CC50 (MT4 [4]) [µM] | pEC50 (MT4 [5]) | EC50 (MT4 [6]) | pEC50 (MT4 [7]) |
| --- | --- | --- | --- | --- | --- | --- | --- |
| COCCCCC=C(c1cc(Br)c(OC)c(C(=O)OC)c1)c1cc(Br)c(OC)c(C(=O)OC)c1 | 35.1 | Not Active | – | 28.6 | 5.55 | – | – |
| COC(=O)c1cc(C(=CCCCc2ccccc2)c2cc(Br)c(OC)c(C(=O)OC)c2)cc(Br)c1OC | 55 | – | 5.59 | > 198 | – | – | 4.53 |
| CCOC(=O)c1cc(C(=CCCCC(=O)OC)c2cc(C)c(OCC)c(C(=O)OCC)c2)cc(C)c1OCC | 37.7 | Not Active | 4.85 | > 231 | – | – | – |
| C=CCCCC=C(c1cc(Br)c(OC)c(C(=O)OC)c1)c1cc(Br)c(OC)c(C(=O)OC)c1 | 58.5 | Not Active | 5.52 | 62.3 | – | – | – |
| CCCOC(=O)c1cc(C(=CCCCC(=O)OC)c2cc(C)c(OCCC)c(C(=O)OCCC)c2)cc(C)c1OCCC | – | Not Active | – | > 209 | – | Not Active | – |
| CCCCCC=C(c1cc(Cl)c(OC)c(C(=S)OC)c1)c1cc(Cl)c(OC)c(C(=S)OC)c1 | – | Not Active | – | 181 | – | Not Active | – |
| COc1c(Cl)cc(C(=CCCCCO)c2cc(Cl)c(OC)c(CO)c2)cc1CO | – | Not Active | – | 30.7 | – | Not Active | – |
| COC(=S)CCCC=C(c1cc(Cl)c(OC)c(C(=S)OC)c1)c1cc(Cl)c(OC)c(C(=S)OC)c1 | – | Not Active | 4.45 | > 218 | – | – | – |
| CCCCCC=C(c1cc(Cl)c(OC)c(C(C)=O)c1)c1cc(Cl)c(OC)c(C(C)=O)c1 | – | Not Active | – | 47.1 | – | Not Active | – |
| COCCCCC=C(c1cc(Cl)c(OC)c(COC)c1)c1cc(Cl)c(OC)c(COC)c1 | – | Not Active | – | 34 | – | Not Active | – |
| C=CCCCC=C(c1cc(Cl)c(OC)c(C(=O)OC)c1)c1cc(Cl)c(OC)c(C(=O)OC)c1 | 39.3 | – | 5.43 | > 253 | – | – | 4.58 |
| COC(=O)CCCC(CCCC(=O)OC)=C(c1cc(Br)c(OC)c(C(=O)OC)c1)c1cc(Br)c(OC)c(C(=O)OC)c1 | – | Not Active | – | 78.1 | – | Not Active | – |
| C#CCCCC=C(c1cc(Cl)c(OC)c(C(=O)OC)c1)c1cc(Cl)c(OC)c(C(=O)OC)c1 | 20.6 | Not Active | 5.96 | 143 | – | – | – |
| COC(=O)c1cc(C(=CCCCc2ccccc2)c2cc(Cl)c(OC)c(C(=O)OC)c2)cc(Cl)c1OC | 76.6 | – | 4.88 | > 230 | – | – | 3.95 |
| COC(=O)CCCC=C(c1cc(Cl)c(OC)c(C(=O)SC)c1)c1cc(Cl)c(OC)c(C(=O)SC)c1 | 55.3 | Not Active | 5.74 | > 224 | – | – | – |
| C#CCCCC=C(c1cc(Br)c(OC)c(C(=O)OC)c1)c1cc(Br)c(OC)c(C(=O)OC)c1 | 18.9 | Not Active | 6.15 | 57.8 | – | – | – |
